Source: PubChem
MEKK3 PB1 HTS: modulators of MEKK3-MEK5 PB1 binding, primary screen, biochemical, wildtype MEKK3, multiplex bead flow cytometry, Alexa488-MEK5; Mitogen-activated protein kinase kinase kinase 3 (Homo sapiens), Q99759; bead-based flow cytometry, Alexa488-MEK5 binding to MEKK3; actives lie on both sides; 0 = blocked by unlabeled MEK5, 100 = vehicle; binding response (% of control), % at 10 µM; 290,000 compounds, 1.4% hits;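 active means binding response more than 3 SD above or below the average of its plate-row segment, actives on both sides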;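 further: Alexa488 bead fluorescence after subtracting the streptavidin-only scavenger bead signal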
MEKK2 mut-MEK5: MEK5 binding signal on mutant MEKK2 PB1, primary screen, biochemical, multiplex bead flow cytometry, Alexa488-MEK5 | Alexa488-MEK5 binding to MEKK2 mutant | percent response, % at 10 µM | 290,000 compounds, 0.35% hits | AID 1530, 2009; in the data active means percent response above about 24%, passing the limit was not always enough
Apaf-1 inh: inhibitors of human Apaf-1 apoptosome, primary screen, biochemical, DEVD-Rh110 fluorescence, uHTS | 330,000 compounds, 0.71% hits | AID 489030, 2010 | inhibition, % at 20 µM | reconstituted apoptosome caspase-3 activity; active means inhibition of at least 40% at 20 µM;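 further: plate controls were DMSO wells for no effect and DEVD-CHO caspase inhibitor wells for full effect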
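detection = Rh110 fluorescence intensity | test system = biochemical Apaf-1 apoptosome reconstitution | also added = cytochrome c and DEVD-Rh110 substrate | schedule = 30 min plus 50 min, RT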
UBC13 polyUb: UBC13 polyubiquitin chain formation inhibitors, primary screen, biochemical, TR-FRET, uHTS. Ubiquitin-conjugating enzyme E2 N (Homo sapiens), P61088. 330,000 compounds, 0.47% hits. AID 485273, 2010. inhibition, % at 20 µM; in the data active means inhibition above about 45%, passing the limit was not always enough
MEKK2 WT-MEK5: modulators of MEK5 binding to wildtype MEKK2, primary screen, biochemical, multiplex bead flow cytometry, Alexa488-MEK5; Mitogen-activated protein kinase kinase kinase 2 (Homo sapiens), Q9Y2U5; Alexa488-MEK5 binding to MEKK2 WT; actives lie on both sides; binding response (% of control), % at 10 µM; 290,000 compounds, 1.1% hits; AID 1531, 2009; in the data active means binding response below about 67% or above about 130%
MEKK2wt confirm: modulators of MEK5 binding to wildtype MEKK2, confirmation, biochemical, single concentration, multiplex bead flow cytometry. AID 1892, 2009. shares compounds with MEKK3 PB1 HTS. binding response (% of control), % at 10 µM. 5,900 compounds, 2.4% hits. Alexa488-MEK5 binding to MEKK2 WT; actives lie on both sides; in the data active means binding response below about 16% or above about 210%; inactive means in between
MEKK2mut-MEK5: mutant MEKK2 PB1-MEK5 binding signal retest – biochemical, single concentration, multiplex bead flow cytometry, confirmation. shares compounds with MEKK3 PB1 HTS. Alexa488-MEK5 binding to MEKK2 mutant. percent response, % at 10 µM. 5,900 compounds, 2% hits; in the data active means percent response mostly above about 71%, no sharp cut-off; inactive means mostly below about 38%;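 further: higher means compound restores mutant binding toward wildtype level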
MEKK3 confirm: MEKK3 wild-type PB1 binding to MEK5, inhibitors, confirmation, biochemical, bead multiplex flow cytometry, single concentration, wildtype | shares compounds with MEKK3 PB1 HTS | Alexa488-MEK5 binding to MEKK3; stronger effect = lower value | binding response (% of control), % at 10 µM | 5,900 compounds, 1.8% hits | AID 1894, 2009;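 active means binding response below 72% of control, or above a set upper limit, though filed actives all read lower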;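 further: 100% = DMSO only wells and 0% = binding blocked by excess unlabeled MEK5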
Active calls of the source: *; nt = no result shown; [ ] = another dose, or the depositor's remark. Compounds with a hit are over-represented: about 2.9% of the library has one in this group of screens.

SMILES | MEKK3 PB1 HTS | MEKK2 mut-MEK5 | Apaf-1 inh | UBC13 polyUb | MEKK2 WT-MEK5 | MEKK2wt confirm | MEKK2mut-MEK5 | MEKK3 confirm
Nc1nc(N)nc(-c2cc(O)ccc2O)n1 | nt | nt | -2 | 12 | nt | nt | nt | nt
C=CCN1C(=O)C(CC(=O)Nc2ccc(OCCC)cc2)N(CCCN2CCN(Cc3ccccc3)CC2)C1=S (centres undefined) | 111 | 42 | 18 | 9 | 183* | 148 | 22 | 110
CC(=O)c1cc2c(cc1NS(=O)(=O)c1ccccc1)OCO2 | 104 | 0 | -12 | 5 | 97 | nt | nt | nt
Nc1nonc1C(=O)NCCNCc1ccccc1OCc1ccccc1F | 123* | 8 | 17 | 8 | 124 | 113 | 14 | 103
CCOC(=O)N1CCN(C(=O)CN(C)S(=O)(=O)c2ccc(OCC)cc2)CC1 | 105 | -5 | 11 | 1 | 105 | nt | nt | nt
NS(=O)(=O)c1ccc(Nc2ccc3nonc3c2[N+](=O)[O-])cc1 | 133* | 2 | -4 | -34 | 110 | 98 | -4 | 100
CCN(CC)CCN(C(=O)c1ccc2ccccc2c1)c1nc2cc3c(cc2s1)OCO3 | 105 | 21 | 19 | 20 | 135* | 116 | 5 | 100
CCN(CC)CCCNC(=S)N1CCN(c2nc(-c3ccccc3)cs2)CC1 | 103 | 23 | 12 | 8 | 143* | 129 | 45 | 108
C/C(Cl)=C\Cn1c(O)c(N=NC(N)=S)c2cc(Br)ccc21 | 99 | -8 | 10 | -7 | 85 | nt | nt | nt
COc1ccc(C(=O)NC2CCCc3ccccc32)cc1OC1CCN(C(C)=O)CC1 (centres undefined) | 107 | 5 | 6 | -6 | 106 | nt | nt | nt
O=C(Nc1c(C(=O)C2CC2)oc2ccccc12)c1ccc(Cl)cc1 | 145* | 1 | 9 | 30 | 111 | 102 | 5 | 102
NC(=O)CSc1nnc(Cc2ccc3c(c2)OCO3)o1 | 143* | 6 | -2 | 11 | 124 | 1.0*[inhibitor] | -29 | 2.0*
Cc1ccccc1C(=O)Nc1ccnn1C1CCN(C(=O)c2cnsn2)CC1 | 100 | 0 | -1 | -10 | 102 | nt | nt | nt
COC(=O)c1cc(C)sc1NC(=O)C1CC(=O)NN1Cc1ccccc1 (centres undefined) | 137* | 1 | -1 | 12 | 108 | 98 | -1 | 104
CC(C)(C)C(=O)Nc1ccc(NC(=O)C(C)(C)C)cc1 | 48*[inhibitor] | -31 | -24 | 5 | 48 | 87 | -12 | 78
COc1ccc(S(=O)(=O)N2CCC(C(=O)NN3CCCCC3)CC2)cc1OC | nt | nt | -16 | 18 | nt | nt | nt | nt
CCOc1ccc2nc(NC(=O)COC)sc2c1 | 112 | 2 | 2 | -3 | 113 | nt | nt | nt
COc1ccc(CNC(=O)CCSCc2ccccc2Cl)c(OC)c1 | 126 | 0 | 7 | 10 | 107 | nt | nt | nt
CCCCNCC(=O)Nc1sc(C)c(C)c1C(=O)OCC | 79*[inhibitor] | -2 | 8 | 10 | 102 | 108 | 8 | 108
CCN(C(=O)c1cc2c(=O)[nH]c3ccc(C)cc3c2s1)c1ccc(F)cc1 | 129* | 25 | 1 | -7 | 113 | 95 | -2 | 95
